# Measurements reported in ChEMBL document CHEMBL5724801, “EUbOPEN Chemogenomics Library - Multiplex” (2024).
# “And” between values parts separate entries of the source, which are not always exact repeats. Identical values can stand only once.
# Test system: U2OS
# Test: Multiplex assay against U2OS
# Assay type: toxicity, cell-based
# Settings: human
# Procedure, shortened: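 Tubulin, mitochondrial-mass and membrane-permeability phenotypes are per cents of healthy-nucleus cells. Cells were gated by CellPathfinder machine learning into Hoechst high-intensity objects or normal cells, normal cells into healthy, pyknosed or fragmented nuclei, and pyknosed cells into mitotic or apoptotic. Before that, live cells stained at seeding with Hoechst33342, BioTracker Green Microtubule Cytoskeleton Dye, MitoTracker Red and Annexin V Alexa Fluor 680 were imaged on a CQ1 microscope at 37°C and 5% CO2 after compound addition.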
# [1] = 12 h, 1 µM, compound concentration 1 uM
# [2] = 12 h, 10 µM, compound concentration 10 uM
# [3] = 24 h, 1 µM, compound concentration 1 uM
# [4] = 24 h, 10 µM, compound concentration 10 uM
# [5] = 48 h, 1 µM, compound concentration 1 uM
# [6] = 48 h, 10 µM, compound concentration 10 uM
structure (smiles),measurement,setting,value
N#Cc1cc(F)cc(-c2nc(-c3ccc(F)cn3)no2)c1,Population Apoptotic (%),[1],55% and 100%
same,Population Fragmented Nuclei (%),[1],24% and 17%
same,Population Healthy Nuclei (%),[1],65% and 79%
same,Population Hoechst High Intensity Objects (%),[1],1% and 0%
same,Population Membrane Permeable-Phenotype (%),[1],5% and 6%
same,Population Mitochondria Different-Phenotype (%),[1],0% and 5%
same,Population Normal (%),[1],98% and 99%
same,Population Pyknosed Nuclei (%),[1],10% and 4%
same,Population Tubulin-Different-Phenotype (%),[1],3% and 2%
same,Total Cell Count,[1],178 and 101
same,Population Apoptotic (%),[2],76% and 88%
same,Population Fragmented Nuclei (%),[2],33% and 12%
same,Population Healthy Nuclei (%),[2],59% and 81%
same,Population Hoechst High Intensity Objects (%),[2],1%
same,Population Membrane Permeable-Phenotype (%),[2],8% and 7%
same,Population Mitochondria Different-Phenotype (%),[2],2% and 4%
same,Population Mitotic Cells (%),[2],23% and 11%
same,Population Normal (%),[2],98%
same,Population Pyknosed Nuclei (%),[2],6%
same,Population Tubulin-Different-Phenotype (%),[2],2% and 1%
same,Total Cell Count,[2],196 and 151
same,Population Apoptotic (%),[3],90%
same,Population Fragmented Nuclei (%),[3],22% and 8%
same,Population Healthy Nuclei (%),[3],66% and 84%
same,Population Hoechst High Intensity Objects (%),[3],4% and 0%
same,Population Membrane Permeable-Phenotype (%),[3],8% and 2%
same,Population Mitochondria Different-Phenotype (%),[3],0% and 3%
same,Population Mitotic Cells (%),[3],9% and 10%
same,Population Normal (%),[3],95% and 99%
same,Population Pyknosed Nuclei (%),[3],11% and 8%
same,Population Tubulin-Different-Phenotype (%),[3],4% and 2%
same,Total Cell Count,[3],197 and 126
same,Population Apoptotic (%),[4],93% and 88%
same,Population Healthy Nuclei (%),[4],60% and 85%
same,Population Hoechst High Intensity Objects (%),[4],1% and 0%
same,Population Membrane Permeable-Phenotype (%),[4],7% and 5%
same,Population Mitochondria Different-Phenotype (%),[4],0% and 1%
same,Population Mitotic Cells (%),[4],6% and 11%
same,Population Normal (%),[4],98% and 99%
same,Population Pyknosed Nuclei (%),[4],7% and 4%
same,Population Tubulin-Different-Phenotype (%),[4],2% and 1%
same,Total Cell Count,[4],230 and 216
same,Population Apoptotic (%),[5],96% and 100%
same,Population Fragmented Nuclei (%),[5],18% and 15%
same,Population Healthy Nuclei (%),[5],71% and 79%
same,Population Hoechst High Intensity Objects (%),[5],1%
same,Population Membrane Permeable-Phenotype (%),[5],4%
same,Population Mitochondria Different-Phenotype (%),[5],0% and 3%
same,Population Mitotic Cells (%),[5],3% and 0%
same,Population Normal (%),[5],98%
same,Population Pyknosed Nuclei (%),[5],9% and 5%
same,Population Tubulin-Different-Phenotype (%),[5],2% and 1%
same,Total Cell Count,[5],290 and 199
same,Population Apoptotic (%),[6],85% and 94%
same,Population Fragmented Nuclei (%),[6],30% and 10%
same,Population Healthy Nuclei (%),[6],62% and 84%
same,Population Hoechst High Intensity Objects (%),[6],1%
same,Population Membrane Permeable-Phenotype (%),[6],6% and 4%
same,Population Mitochondria Different-Phenotype (%),[6],2%
same,Population Mitotic Cells (%),[6],14% and 5%
same,Population Normal (%),[6],98%
same,Population Pyknosed Nuclei (%),[6],7% and 5%
same,Population Tubulin-Different-Phenotype (%),[6],3% and 2%
same,Total Cell Count,[6],282 and 344
O=c1cccc2n1C[C@@H]1CNC[C@H]2C1 [CYTISINICLINE],Population Apoptotic (%),[1],31.43% and 36.84%
same,Population Fragmented Nuclei (%),[1],0.94% and 1.67%
same,Population Healthy Nuclei (%),[1],90.87% and 87.78%
same,Population Hoechst High Intensity Objects (%),[1],0%
same,Population Membrane Permeable-Phenotype (%),[1],1.29% and 1.9%
same,Population Mitochondria Different-Phenotype (%),[1],0% and 5.06%
same,Population Mitotic Cells (%),[1],68.57% and 63.16%
same,Population Normal (%),[1],100%
same,Population Pyknosed Nuclei (%),[1],8.2% and 10.56%
same,Population Tubulin-Different-Phenotype (%),[1],1.29% and 0%
same,Total Cell Count,[1],427 and 180
same,Population Apoptotic (%),[2],50%
same,Population Fragmented Nuclei (%),[2],0.98% and 7.59%
same,Population Healthy Nuclei (%),[2],90.71% and 82.28%
same,Population Hoechst High Intensity Objects (%),[2],0%
same,Population Membrane Permeable-Phenotype (%),[2],1.35% and 0.77%
same,Population Mitochondria Different-Phenotype (%),[2],0% and 6.92%
same,Population Mitotic Cells (%),[2],50%
same,Population Normal (%),[2],100%
same,Population Pyknosed Nuclei (%),[2],8.31% and 10.13%
same,Population Tubulin-Different-Phenotype (%),[2],1.62% and 1.54%
same,Total Cell Count,[2],409 and 158
same,Population Apoptotic (%),[3],30.23% and 40%
same,Population Fragmented Nuclei (%),[3],2.82% and 2.92%
same,Population Healthy Nuclei (%),[3],89.59% and 86.67%
same,Population Hoechst High Intensity Objects (%),[3],0%
same,Population Membrane Permeable-Phenotype (%),[3],1.18% and 2.4%
same,Population Mitochondria Different-Phenotype (%),[3],0% and 2.4%
same,Population Mitotic Cells (%),[3],69.77% and 60%
same,Population Normal (%),[3],100%
same,Population Pyknosed Nuclei (%),[3],7.58% and 10.42%
same,Population Tubulin-Different-Phenotype (%),[3],0.59% and 0.96%
same,Total Cell Count,[3],567 and 240
same,Population Apoptotic (%),[4],32.61% and 45%
same,Population Fragmented Nuclei (%),[4],0.88% and 4.81%
same,Population Healthy Nuclei (%),[4],91.01% and 85.58%
same,Population Hoechst High Intensity Objects (%),[4],0.18% and 0%
same,Population Membrane Permeable-Phenotype (%),[4],0.97% and 1.69%
same,Population Mitochondria Different-Phenotype (%),[4],0% and 3.37%
same,Population Mitotic Cells (%),[4],67.39% and 55%
same,Population Normal (%),[4],99.82% and 100%
same,Population Pyknosed Nuclei (%),[4],8.11% and 9.62%
same,Population Tubulin-Different-Phenotype (%),[4],2.13% and 1.69%
same,Total Cell Count,[4],568 and 208
same,Population Apoptotic (%),[5],42.86% and 41.18%
same,Population Fragmented Nuclei (%),[5],3.85% and 0.73%
same,Population Healthy Nuclei (%),[5],89.27% and 86.8%
same,Population Hoechst High Intensity Objects (%),[5],0% and 0.49%
same,Population Membrane Permeable-Phenotype (%),[5],0.8% and 1.41%
same,Population Mitochondria Different-Phenotype (%),[5],0.1% and 3.1%
same,Population Mitotic Cells (%),[5],57.14% and 58.82%
same,Population Normal (%),[5],100% and 99.51%
same,Population Pyknosed Nuclei (%),[5],6.89% and 12.47%
same,Population Tubulin-Different-Phenotype (%),[5],0.6% and 0.56%
same,Total Cell Count,[5],1118 and 411
same,Population Apoptotic (%),[6],42.39% and 63.89%
same,Population Fragmented Nuclei (%),[6],3.71% and 1.13%
same,Population Healthy Nuclei (%),[6],87.55% and 88.7%
same,Population Hoechst High Intensity Objects (%),[6],0%
same,Population Membrane Permeable-Phenotype (%),[6],0.65% and 2.23%
same,Population Mitochondria Different-Phenotype (%),[6],0.11% and 0.96%
same,Population Mitotic Cells (%),[6],57.61% and 36.11%
same,Population Normal (%),[6],100%
same,Population Pyknosed Nuclei (%),[6],8.75% and 10.17%
same,Population Tubulin-Different-Phenotype (%),[6],1.19% and 0.64%
same,Total Cell Count,[6],1052 and 354
COc1cc(C(=O)N2CC[C@@H](O)[C@@H](N)C2)cc2nc(-c3cc4ccccc4n3CC3CC3)n(C)c12.Cl,Population Apoptotic (%),[1],50% and 75%
same,Population Fragmented Nuclei (%),[1],32% and 15%
same,Population Healthy Nuclei (%),[1],53% and 75%
same,Population Hoechst High Intensity Objects (%),[1],4% and 1%
same,Population Membrane Permeable-Phenotype (%),[1],38% and 20%
same,Population Mitochondria Different-Phenotype (%),[1],16% and 18%
same,Population Mitotic Cells (%),[1],50% and 25%
same,Population Normal (%),[1],95% and 98%
same,Population Pyknosed Nuclei (%),[1],14% and 8%
same,Population Tubulin-Different-Phenotype (%),[1],29% and 15%
same,Total Cell Count,[1],223 and 92
same,Population Apoptotic (%),[2],68% and 56%
same,Population Fragmented Nuclei (%),[2],23% and 16%
same,Population Healthy Nuclei (%),[2],38% and 61%
same,Population Hoechst High Intensity Objects (%),[2],6% and 5%
same,Population Membrane Permeable-Phenotype (%),[2],75% and 79%
same,Population Mitochondria Different-Phenotype (%),[2],88% and 91%
same,Population Mitotic Cells (%),[2],31% and 44%
same,Population Normal (%),[2],93% and 94%
same,Population Pyknosed Nuclei (%),[2],37% and 22%
same,Population Tubulin-Different-Phenotype (%),[2],96% and 94%
same,Total Cell Count,[2],208 and 120
same,Population Apoptotic (%),[3],78% and 75%
same,Population Fragmented Nuclei (%),[3],28% and 18%
same,Population Healthy Nuclei (%),[3],54% and 69%
same,Population Hoechst High Intensity Objects (%),[3],3% and 2%
same,Population Membrane Permeable-Phenotype (%),[3],19% and 17%
same,Population Mitochondria Different-Phenotype (%),[3],14% and 18%
same,Population Mitotic Cells (%),[3],21% and 25%
same,Population Normal (%),[3],96% and 97%
same,Population Pyknosed Nuclei (%),[3],17% and 11%
same,Population Tubulin-Different-Phenotype (%),[3],12% and 17%
same,Total Cell Count,[3],243 and 109
same,Population Apoptotic (%),[4],84% and 71%
same,Population Fragmented Nuclei (%),[4],25% and 26%
same,Population Healthy Nuclei (%),[4],35% and 48%
same,Population Hoechst High Intensity Objects (%),[4],4%
same,Population Membrane Permeable-Phenotype (%),[4],57% and 50%
same,Population Mitochondria Different-Phenotype (%),[4],88% and 85%
same,Population Mitotic Cells (%),[4],15% and 28%
same,Population Normal (%),[4],95%
same,Population Pyknosed Nuclei (%),[4],38% and 25%
same,Population Tubulin-Different-Phenotype (%),[4],78% and 90%
same,Total Cell Count,[4],222 and 133
same,Population Apoptotic (%),[5],82% and 76%
same,Population Fragmented Nuclei (%),[5],23%
same,Population Healthy Nuclei (%),[5],61%
same,Population Hoechst High Intensity Objects (%),[5],2%
same,Population Membrane Permeable-Phenotype (%),[5],9% and 17%
same,Population Mitochondria Different-Phenotype (%),[5],5% and 11%
same,Population Mitotic Cells (%),[5],17% and 23%
same,Population Normal (%),[5],97%
same,Population Pyknosed Nuclei (%),[5],15% and 14%
same,Population Tubulin-Different-Phenotype (%),[5],5% and 12%
same,Total Cell Count,[5],304 and 149
same,Population Apoptotic (%),[6],88% and 92%
same,Population Fragmented Nuclei (%),[6],29% and 30%
same,Population Healthy Nuclei (%),[6],35%
same,Population Hoechst High Intensity Objects (%),[6],12% and 6%
same,Population Membrane Permeable-Phenotype (%),[6],47%
same,Population Mitochondria Different-Phenotype (%),[6],65% and 84%
same,Population Mitotic Cells (%),[6],11% and 7%
same,Population Normal (%),[6],87% and 93%
same,Population Pyknosed Nuclei (%),[6],35% and 34%
same,Population Tubulin-Different-Phenotype (%),[6],62% and 75%
same,Total Cell Count,[6],232 and 131
